# In ChEMBL document CHEMBL1275516, “Macrolide antibiotic-mediated downregulation of MexAB-OprM efflux pump expression in Pseudomonas aeruginosa” (2008):
# Key:
# Assay type in all cases: functional
# Pseudomonas aeruginosa [1] = test: Antibacterial activity against Pseudomonas aeruginosa PAO4290 by agar dilution method
# Summary of the method: (§1)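 Agar dilution on Mueller-Hinton agar with an inoculum of 150 CFU/5 μl per spot. Plates were run with or without 1.0 μg/ml azithromycin incorporated in the agar, and MIC was read for each strain.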
# Pseudomonas aeruginosa [2] = test: Antibacterial activity against Pseudomonas aeruginosa PAO4290 selected after 1.0 ug/ml of azithromycin by agar dilution method; summary of the method: as §1
# Pseudomonas aeruginosa [3] = test: Antibacterial activity against Pseudomonas aeruginosa TNP030 by agar dilution method; summary of the method: as §1
# Pseudomonas aeruginosa [4] = test: Antibacterial activity against Pseudomonas aeruginosa TNP030 selected after 1.0 ug/ml of azithromycin by agar dilution method; summary of the method: as §1
# Pseudomonas aeruginosa [5] = test: Antibacterial activity against MeXAB-OprM deficient Pseudomonas aeruginosa TNP077 by agar dilution method; summary of the method: as §1
# Pseudomonas aeruginosa [6] = test: Antibacterial activity against MeXAB-OprM deficient Pseudomonas aeruginosa TNP077 selected after 1.0 ug/ml of azithromycin by agar dilution method; summary of the method: as §1
# Pseudomonas aeruginosa [7] = test: Inhibition of MexAB-OprM efflux pump expression in Pseudomonas aeruginosa TNP090 mutant harboring las and rhl gene at 1 ug/ml by Cat-2,3-diO reporter gene assay relative to untreated control; details: values are per cent of control
# Summary of the method: (§2)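 Overnight TNP090 (mexB::xylE reporter) preculture diluted 10,000-fold into fresh medium with or without antibiotic, dosed as fractions of the TNP090 MIC. Shaken at 200 rpm, 37°C, for 9 h to A600 ~1.5 (early stationary phase). Extracts made by French press at 130 MPa, then centrifuged at 13,000 × g. Cat-2,3-diO activity expressed relative to drug-free culture.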
# Pseudomonas aeruginosa [8] = test: Inhibition of MexAB-OprM efflux pump expression in Pseudomonas aeruginosa TNP090 mutant harboring las and rhl gene at 0.5 ug/ml by Cat-2,3-diO reporter gene assay relative to untreated control; details: values are per cent of control; summary of the method: as §2
# Pseudomonas aeruginosa [9] = test: Inhibition of MexAB-OprM efflux pump expression in Pseudomonas aeruginosa TNP090 mutant harboring las and rhl gene at 0.25 ug/ml by Cat-2,3-diO reporter gene assay relative to untreated control; details: values are per cent of control; summary of the method: as §2
# Pseudomonas aeruginosa [10] = test: Inhibition of MexAB-OprM efflux pump expression in Pseudomonas aeruginosa TNP090 mutant harboring las and rhl gene at 0.125 ug/ml by Cat-2,3-diO reporter gene assay relative to untreated control; details: values are per cent of control; summary of the method: as §2
# Pseudomonas aeruginosa [11] = test: Inhibition of MexAB-OprM efflux pump expression in las1 and rhl1 deficient Pseudomonas aeruginosa TNP093 at 1 ug/ml after 9 hrs by Cat-2,3-diO reporter gene assay; details: TNP093, 9 h, values are per cent of control
# Summary of the method: (§3)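 Reporter strains lacking lasI, rhlI or both were diluted 10,000-fold from overnight culture into fresh medium with or without 1 μg/ml azithromycin. Cultures were shaken at 200 rpm, 37°C for 9 h (A600 ~1.5, early stationary phase). Cat-2,3-diO activity was assayed in cell extracts and […].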
# Pseudomonas aeruginosa [12] = test: Inhibition of MexAB-OprM efflux pump expression in rhl1 deficient Pseudomonas aeruginosa TNP092 at 1 ug/ml after 9 hrs by Cat-2,3-diO reporter gene assay; details: TNP092, 9 h, values are per cent of control; summary of the method: as §3
# Pseudomonas aeruginosa [13] = test: Inhibition of MexAB-OprM efflux pump expression in las1 deficient Pseudomonas aeruginosa TNP091 at 1 ug/ml after 9 hrs by Cat-2,3-diO reporter gene assay; details: TNP091, 9 h, values are per cent of control; summary of the method: as §3
# Pseudomonas aeruginosa [14] = test: Inhibition of MexAB-OprM efflux pump expression in Pseudomonas aeruginosa TNP090 mutant harboring las and rhl gene at 1 ug/ml after 11.5 hrs by Cat-2,3-diO reporter gene assay relative to untreated control; details: TNP090, 11.5 h
# Summary of the method: (§4)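 Overnight TNP090 preculture diluted 100,000-fold (A600 3 × 10−5) in LB with or without 1 μg/ml azithromycin. Grown at 37°C with 200 rpm rotation and harvested at 5.5 h (AZM) or 4.5 h (drug-free), then at +2, +4 and +6 h. French-press extracts (130 MPa ×3), 13,000 × g supernatant assayed for Cat-2,3-diO. 1 unit = 1 nmol substrate/min/mg protein. Representative of repeated experiments.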
# Pseudomonas aeruginosa [15] = test: Inhibition of MexAB-OprM efflux pump expression in Pseudomonas aeruginosa TNP090 mutant harboring las and rhl gene at 1 ug/ml after 9.5 hrs by Cat-2,3-diO reporter gene assay relative to untreated control; details: TNP090, 9.5 h; summary of the method: as §4
# Pseudomonas aeruginosa [16] = test: Inhibition of MexAB-OprM efflux pump expression in Pseudomonas aeruginosa TNP090 mutant harboring las and rhl gene at 1 ug/ml after 7.5 hrs by Cat-2,3-diO reporter gene assay relative to untreated control; details: TNP090, 7.5 h; summary of the method: as §4
# Pseudomonas aeruginosa [17] = test: Inhibition of MexAB-OprM efflux pump expression in Pseudomonas aeruginosa TNP090 mutant harboring las and rhl gene at 1 ug/ml after 5.5 hrs by Cat-2,3-diO reporter gene assay relative to untreated control; details: TNP090, 5.5 h; summary of the method: as §4
# Pseudomonas aeruginosa [18] = test: Inhibition of MexAB-OprM efflux pump expression in Pseudomonas aeruginosa TNP090 mutant harboring las and rhl gene at 1 ug/ml by Cat-2,3-diO reporter gene assay; summary of the method: as §4
# Pseudomonas aeruginosa [19] = test: Inhibition of MexAB-OprM efflux pump expression in Pseudomonas aeruginosa at 1.0 ug/ml
# Summary of the method: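 TNP090 (las+ rhl+, mexB::xylE reporter) overnight culture was diluted 100,000-fold (A600 3 × 10−5) into LB with or without 1 μg/ml azithromycin and shaken at 200 rpm, 37°C. Cells were harvested at ~4.5 h (drug-free) or 5.5 h (drug), then at plus 2, 4 and 6 h. Cat-2,3-diO activity was measured in French-press extracts (1 unit = 1 nmol substrate/min/mg protein). Results are representative of repeated experiments.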
# Pseudomonas aeruginosa [20] = test: Antibacterial activity against Pseudomonas aeruginosa TNP090 harboring chromosomal mexB::xylE fusion construct by agar dilution method
# Summary of the method: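 Agar dilution MIC on Mueller-Hinton agar; inoculum 5 × 10^3 cells per spot.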
# Pseudomonas aeruginosa [21] = test: Inhibition of MexAB-OprM efflux pump expression in Pseudomonas aeruginosa TNP090 mutant harboring las and rhl gene at 0.03 ug/ml by Cat-2,3-diO reporter gene assay relative to untreated control; details: values are per cent of control; summary of the method: as §2
# Pseudomonas aeruginosa [22] = test: Inhibition of MexAB-OprM efflux pump expression in Pseudomonas aeruginosa TNP090 mutant harboring las and rhl gene at 0.016 ug/ml by Cat-2,3-diO reporter gene assay relative to untreated control; details: values are per cent of control; summary of the method: as §2
# Pseudomonas aeruginosa [23] = test: Inhibition of MexAB-OprM efflux pump expression in Pseudomonas aeruginosa TNP090 mutant harboring las and rhl gene at 0.06 ug/ml by Cat-2,3-diO reporter gene assay relative to untreated control; details: values are per cent of control; summary of the method: as §2
SMILES,MIC (Pseudomonas aeruginosa [1]),MIC (Pseudomonas aeruginosa [2]),MIC (Pseudomonas aeruginosa [3]),MIC (Pseudomonas aeruginosa [4]),MIC (Pseudomonas aeruginosa [5]),MIC (Pseudomonas aeruginosa [6]),further results
CO[C@@H]1[C@@H](OC(N)=O)[C@@H](O)[C@H](Oc2ccc3c(O)c(NC(=O)c4ccc(O)c(CC=C(C)C)c4)c(=O)oc3c2C)OC1(C)C [NOVOBIOCIN],800 µg/mL,200 µg/mL,> 1200 µg/mL,> 1200 µg/mL,12.5 µg/mL,12.5 µg/mL,–
C[C@@H](O)[C@H]1C(=O)N2C(C(=O)O)=C(SCCNC=N)C[C@H]12 [IMIPENEM ANHYDROUS],0.78 µg/mL,0.78 µg/mL,0.78 µg/mL,0.78 µg/mL,0.78 µg/mL,0.78 µg/mL,–
CC(C)(O/N=C(\C(=O)N[C@@H]1C(=O)N2C(C(=O)[O-])=C(C[n+]3ccccc3)CS[C@H]12)c1csc(N)n1)C(=O)O [CEFTAZIDIME],1.56 µg/mL,1.56 µg/mL,3.13 µg/mL,3.13 µg/mL,0.39 µg/mL,0.39 µg/mL,–
CC[C@H]1OC(=O)[C@H](C)[C@@H](O[C@H]2C[C@@](C)(OC)[C@@H](O)[C@H](C)O2)[C@H](C)[C@@H](O[C@@H]2O[C@H](C)C[C@H](N(C)C)[C@H]2O)[C@](C)(O)C[C@@H](C)CN(C)[C@H](C)[C@@H](O)[C@]1(C)O [AZITHROMYCIN],–,–,–,–,–,–,"response, % of control at 1 µg/mL (Pseudomonas aeruginosa [7]): 37%; response, % of control at 0.5 µg/mL (Pseudomonas aeruginosa [8]): 65%; response, % of control at 0.25 µg/mL (Pseudomonas aeruginosa [9]): 78%; response, % of control at 0.125 µg/mL (Pseudomonas aeruginosa [10]): 85%; response, % of control at 1 µg/mL (Pseudomonas aeruginosa [11]): 100%; response, % of control at 1 µg/mL (Pseudomonas aeruginosa [12]): 90%; response, % of control at 1 µg/mL (Pseudomonas aeruginosa [13]): 99%; inhibition at 1 µg/mL (Pseudomonas aeruginosa [14]): -63%; inhibition at 1 µg/mL (Pseudomonas aeruginosa [15]): -70.2%; inhibition at 1 µg/mL (Pseudomonas aeruginosa [16]): -73%; inhibition at 1 µg/mL (Pseudomonas aeruginosa [17]): -30.9%; Activity (Pseudomonas aeruginosa [18]): 44.3; inhibition at 1 µg/mL (Pseudomonas aeruginosa [19]): 70%; MIC (Pseudomonas aeruginosa [20]): 6.25 µg/mL"
CC1(C)S[C@@H]2[C@H](NC(=O)C(C(=O)O)c3ccccc3)C(=O)N2[C@H]1C(=O)O (stereo partly specified) [CARBENICILLIN],50 µg/mL,12.5 µg/mL,200 µg/mL,200 µg/mL,0.78 µg/mL,1.56 µg/mL,–
C[C@H]1[C@H](NC(=O)/C(=N\OC(C)(C)C(=O)O)c2csc(N)n2)C(=O)N1S(=O)(=O)O [AZTREONAM],3.12 µg/mL,1.56 µg/mL,12.5 µg/mL,12.5 µg/mL,0.1 µg/mL,0.1 µg/mL,–
O=C(N[C@H](CO)[C@H](O)c1ccc([N+](=O)[O-])cc1)C(Cl)Cl [CHLORAMPHENICOL],25 µg/mL,6.25 µg/mL,200 µg/mL,200 µg/mL,0.39 µg/mL,0.39 µg/mL,–
CN(C)[C@@H]1C(O)=C(C(N)=O)C(=O)[C@@]2(O)C(O)=C3C(=O)c4c(O)cccc4[C@@](C)(O)[C@H]3C[C@@H]12 [TETRACYCLINE],12.5 µg/mL,3.13 µg/mL,50 µg/mL,50 µg/mL,0.39 µg/mL,0.39 µg/mL,"response, % of control at 0.03 µg/mL (Pseudomonas aeruginosa [21]): 94%; response, % of control at 0.016 µg/mL (Pseudomonas aeruginosa [22]): 103%; response, % of control at 0.125 µg/mL (Pseudomonas aeruginosa [10]): 51%; response, % of control at 0.06 µg/mL (Pseudomonas aeruginosa [23]): 69%"
CC1COc2c(N3CCN(C)CC3)c(F)cc3c(=O)c(C(=O)O)cn1c23 (stereo unspecified) [OFLOXACIN],0.78 µg/mL,0.78 µg/mL,> 1.56 µg/mL,> 1.56 µg/mL,0.05 µg/mL,0.05 µg/mL,–
